For four compounds, Activity, IC50 and inhibition results are on record in ChEMBL document CHEMBL1139427, “Inhibition of IkappaB kinase-beta and anticancer activities of novel chalcone adamantyl arotinoids” (J Med Chem, 2008).

In test [1] the target is T1, Inhibitor of nuclear factor kappa-B kinase subunit beta (Homo sapiens) (UniProt O14920).
T1 sequence (whole entry): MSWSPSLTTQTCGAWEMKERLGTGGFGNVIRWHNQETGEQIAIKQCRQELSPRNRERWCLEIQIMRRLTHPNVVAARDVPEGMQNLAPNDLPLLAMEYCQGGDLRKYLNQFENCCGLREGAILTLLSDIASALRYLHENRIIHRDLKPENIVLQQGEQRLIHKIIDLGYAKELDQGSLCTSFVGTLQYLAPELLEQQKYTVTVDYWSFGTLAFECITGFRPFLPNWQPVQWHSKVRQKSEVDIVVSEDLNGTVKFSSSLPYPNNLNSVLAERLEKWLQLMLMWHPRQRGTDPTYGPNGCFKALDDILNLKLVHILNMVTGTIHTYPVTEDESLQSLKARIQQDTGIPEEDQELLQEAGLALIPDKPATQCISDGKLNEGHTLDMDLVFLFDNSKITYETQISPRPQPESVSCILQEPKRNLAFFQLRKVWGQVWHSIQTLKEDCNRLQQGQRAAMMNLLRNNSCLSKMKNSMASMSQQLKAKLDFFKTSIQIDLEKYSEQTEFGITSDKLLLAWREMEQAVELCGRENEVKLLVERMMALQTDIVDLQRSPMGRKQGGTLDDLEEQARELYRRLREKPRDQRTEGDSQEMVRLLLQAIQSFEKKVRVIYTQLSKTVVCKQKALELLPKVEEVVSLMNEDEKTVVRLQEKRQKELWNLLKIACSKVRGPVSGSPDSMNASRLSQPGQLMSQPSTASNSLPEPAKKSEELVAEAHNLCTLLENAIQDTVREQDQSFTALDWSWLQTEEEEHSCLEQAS
In words: Inhibition of purified recombinant histidine-HA-tagged IKK-beta expressed in SF9 cells at 20 uM. The gist of the method:
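(His)6-HA-IKKβ expressed in baculovirus-infected Sf9 cells and Ni-resin purified. 100 ng enzyme in MOPS pH 7.0 buffer with 5 µg GST-IκBα, 10 mM MgCl₂, 6.25 µM ATP (Km level) plus ³²P-γ-ATP. Compound (20 µM) preincubated with enzyme/substrate before ATP/Mg addition. 30 min at 30 °C, stopped with phosphoric acid, filter-bound radioactivity counted. No-enzyme background subtracted; activity as ratio to control. Two to four experiments in triplicate.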

Test [2] addresses T2, Retinoic acid receptor alpha (Homo sapiens) (UniProt P10276).
T2 sequence (whole entry): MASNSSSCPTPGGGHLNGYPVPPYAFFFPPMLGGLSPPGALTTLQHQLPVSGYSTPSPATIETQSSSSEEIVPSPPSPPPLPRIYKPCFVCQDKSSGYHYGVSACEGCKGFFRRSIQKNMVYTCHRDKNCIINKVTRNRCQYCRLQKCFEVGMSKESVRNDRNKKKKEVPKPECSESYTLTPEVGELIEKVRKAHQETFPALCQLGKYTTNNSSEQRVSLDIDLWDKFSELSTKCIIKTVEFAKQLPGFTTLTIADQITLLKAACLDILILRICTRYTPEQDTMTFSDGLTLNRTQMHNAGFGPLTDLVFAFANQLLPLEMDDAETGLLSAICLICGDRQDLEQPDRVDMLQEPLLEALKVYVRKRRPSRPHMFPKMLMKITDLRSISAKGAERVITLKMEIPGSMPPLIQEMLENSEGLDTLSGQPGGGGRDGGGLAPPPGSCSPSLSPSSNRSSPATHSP
As to the kind of experiment: Antagonist activity at human RARalpha expressed in african green monkey CV1 cells assessed as all-trans-retinoic acid-stimulated Gal4 transactivation activity by luciferase reporter gene assay. In kind it is functional, cell-based. The note with it: CV-1. The procedure, abridged:
(§1)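 Same Gal4-RAR LBD/UAS-luciferase CV-1 transfection, 5% charcoal-treated FBS medium. Cells stimulated with 0.2 µM ATRA alone or with 2 µM compound (10-fold molar excess). Readout after 6 h (RARα, RARβ) or 20 h (RARγ). Luciferase normalized to β-galactosidase, as % of ATRA maximum; mean ± SD, ≥2 experiments in triplicate.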

Test [3] deals with T3, Retinoic acid receptor beta (Homo sapiens) (UniProt P10826).
T3 sequence (whole entry): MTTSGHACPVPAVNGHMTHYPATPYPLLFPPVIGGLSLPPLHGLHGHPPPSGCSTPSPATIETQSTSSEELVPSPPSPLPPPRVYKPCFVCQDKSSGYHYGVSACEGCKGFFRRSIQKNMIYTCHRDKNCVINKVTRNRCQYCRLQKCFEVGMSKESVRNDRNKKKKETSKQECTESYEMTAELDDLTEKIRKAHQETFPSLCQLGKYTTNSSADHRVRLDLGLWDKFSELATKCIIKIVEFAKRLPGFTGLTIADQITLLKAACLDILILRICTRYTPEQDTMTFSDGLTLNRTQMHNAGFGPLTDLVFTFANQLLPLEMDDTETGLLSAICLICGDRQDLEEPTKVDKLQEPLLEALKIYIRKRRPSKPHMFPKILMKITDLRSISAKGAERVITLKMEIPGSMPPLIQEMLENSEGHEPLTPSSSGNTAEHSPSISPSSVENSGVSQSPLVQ
As to the kind of experiment: Antagonist activity at human RARbeta expressed in african green monkey CV1 cells assessed as all-trans-retinoic acid-stimulated Gal4 transactivation activity by luciferase reporter gene assay. The note with it: CV-1. Set-up: scale not given: the % may be the effect or the level left. In kind it is functional, cell-based. The procedure, abridged:
as §1

The target in test [4] is T4, Retinoic acid receptor gamma (Homo sapiens) (UniProt P13631).
T4 sequence (whole entry): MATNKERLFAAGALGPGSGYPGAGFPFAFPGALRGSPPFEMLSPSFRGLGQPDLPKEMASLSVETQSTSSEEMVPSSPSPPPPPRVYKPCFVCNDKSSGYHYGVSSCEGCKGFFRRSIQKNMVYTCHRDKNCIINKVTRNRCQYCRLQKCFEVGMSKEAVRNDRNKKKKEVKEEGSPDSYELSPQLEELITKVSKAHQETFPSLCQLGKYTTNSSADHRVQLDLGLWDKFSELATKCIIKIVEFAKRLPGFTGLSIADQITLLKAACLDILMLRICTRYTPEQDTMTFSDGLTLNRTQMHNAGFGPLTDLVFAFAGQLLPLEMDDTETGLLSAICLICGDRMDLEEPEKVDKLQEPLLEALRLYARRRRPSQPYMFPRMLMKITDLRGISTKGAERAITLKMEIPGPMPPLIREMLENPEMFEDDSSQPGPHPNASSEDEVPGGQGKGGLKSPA
As to the kind of experiment: Antagonist activity at human RARgamma expressed in african green monkey CV1 cells assessed as all-trans-retinoic acid-stimulated Gal4 transactivation activity by luciferase reporter gene assay. In kind it is functional, cell-based. Details: scale not given: the % may be the effect or the level left. The note with it: CV-1. The gist of the method: as §1

In test [5] the target is T2, Retinoic acid receptor alpha (Homo sapiens). As to the kind of experiment: Activity at human RARalpha expressed in african green monkey CV1 cells assessed as enhanced Gal4 transactivation activity by luciferase reporter gene assay. In kind it is cell-based. The note with it: CV-1. The gist of the method:
(§2)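 Gal4 DBD fused to human RAR LBD (α 156-462, β 149-448, γ 158-454), cotransfected into CV-1 cells (20 000/well) with UAS-luciferase and β-galactosidase vectors. 16 h later, medium with 5% charcoal-treated FBS; compound at 2 µM alone, ATRA 1 µM reference. Read after 6 h (RARα, RARβ) or 20 h (RARγ). Normalized luciferase as % of ATRA maximum; mean ± SD, ≥2 experiments in triplicate.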
(In general: Reporter assays use an easily measured gene product as a stand-in for the process of interest.)

For test [6], the target named is T3, Retinoic acid receptor beta (Homo sapiens). As to the kind of experiment: Activity at human RARbeta expressed in african green monkey CV1 cells assessed as enhanced Gal4 transactivation activity by luciferase reporter gene assay. In kind it is cell-based. The note with it: CV-1. The procedure, abridged:
as §2

Test [7] deals with T4, Retinoic acid receptor gamma (Homo sapiens). In words: Activity at human RARgamma expressed in african green monkey CV1 cells assessed as enhanced Gal4 transactivation activity by luciferase reporter gene assay. In kind it is cell-based. The note with it: CV-1. The gist of the method: as §2
Test [8] relates to Jurkat. As to the kind of experiment: Antiproliferative activity against retinoid related molecule-sensitive human Jurkat cells after 24 hrs by MTT assay. In kind it is functional, cell-based. The procedure, abridged:
(§3)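 MTT viability assay. PC-3, T-47D and MDA-MB-468 seeded at 5000/well the day before, switched to 0.5% FBS medium at treatment. Jurkat seeded at 10 000/well (10⁵ cells/mL) in RPMI with 0.5% FBS. Compound 0.125-8 µM from DMSO stocks; DMSO ≤0.1% as control. Jurkat 24 h, others 48 h. MTT 4 h at 37 °C, SDS/HCl solubilization, A595. IC50 from two experiments in triplicate.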
In general terms: Formazan colour is commonly taken as a measure of viable cells.

In a further test the test system is PC-3. In words: Antiproliferative activity against human PC3 cells after 48 hrs by MTT assay. In kind it is functional, cell-based. The note with it: PC-3, 48 h. The gist of the method: as §3
The subject of the next test is T47D. In words: Antiproliferative activity against estrogen-dependent human T47D cells after 48 hrs by MTT assay. In kind it is functional, cell-based. The gist of the method:
as §3

The test system of test [9] is MDA-MB-468. In words: Antiproliferative activity against estrogen-independent human MDA-MB-468 cells after 48 hrs by MTT assay. In kind it is functional, cell-based. The note with it: MDA-MB-468, 48 h. The procedure, abridged: as §3
In test [10] the test system is MDA-MB-468. As to the kind of experiment: Antiproliferative activity against estrogen-independent human MDA-MB-468 cells by MTT assay. In kind it is functional, cell-based. The note with it: TDE = time-dependent effect. The gist of the method: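 MDA-MB-468 cells exposed to 2 µM compound in 0.5% FBS medium for 24, 48 or 72 h. Proliferation by MTT (A595) relative to DMSO control. Experiment repeated twice with triplicate time points; one representative experiment reported.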

Test [11] concerns Jurkat. In words: Induction of apoptosis in human Jurkat cells assessed as enhanced DEVDase activity after 4 hrs by fluorescence enzymatic assay. In kind it is functional, cell-based. The procedure, abridged:
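Jurkat cells (40 000/well, 10⁶ cells/mL) in RPMI with 0.5% FBS, treated 4 h (2 or 4 µM). Lysed in PIPES/NP-40 buffer 30 min at 4 °C, then diluted into HEPES/CHAPS caspase buffer with 100 µM Ac-DEVD-AFC. AFC release read every 2 min over 30 min at 37 °C (ex 390/em 510 nm). Two experiments in triplicate, mean ± SD.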

For test [12], the system named is Retinoid X receptor RXR-alpha (Mus musculus). In words: Inhibition of LGD-1069-mediated mouse RXRalpha activation expressed in african green monkey CV1 cells. To be noted: CV-1.
For test [13] the test system is unchanged. In words: Activation of mouse RXRalpha expressed in african green monkey CV1 cells assessed as luciferase activity. The note with it: CV-1.
For test [14] the test system is unchanged. As to the kind of experiment: Inhibition of 9-cis-retinoic acid-mediated mouse RXRalpha activation expressed in african green monkey CV1 cells. To be noted: CV-1.
Test [15] has as its system MDA-MB-468. As to the kind of experiment: Antiproliferative activity against estrogen-independent human MDA-MB-468 cells at 2 uM after 72 hrs by MTT assay.
The target in test [16] is T5, Inhibitor of nuclear factor kappa-B kinase subunit beta (Homo sapiens, UniProt O14920).
T5 sequence (O14920 whole entry): T1 sequence (whole entry)
As to the kind of experiment: Inhibition of purified recombinant histidine-HA-tagged IKK-beta expressed in SF9 cells.

The source made the active and inactive calls. The rule behind the calls is not given here.

For the compound `Cc1ccc2nc(NCCN)c3ncc(C)n3c2c1`, in [1], the result was Active.
Regarding `CC1(C)CC=C(C#Cc2ccccc2)c2cc(/C=C/c3ccc(C(=O)O)cc3)ccc21`, the result in test [2], in test [3] and in test [4] was Active.
`COCCOCOc1cc(O)c(C(=O)/C=C/c2ccc(C(=O)O)cc2)cc1C12CC3CC(CC(C3)C1)C2`: the result in [5], in [6], in test [7], in test [12], in [13] and in test [14] was inactive. Besides, the outcome (in test [2]; in test [3]; in [4]; in the test with Jurkat [11]) was Active. The IC50 amounted to 1.89 µM in the test on Jurkat [8], 2.51 µM in the test on PC-3, 8 µM in the test on T47D and 6.08 µM in the test on MDA-MB-468 [9]. The Activity entry is “tde” in the test on MDA-MB-468 [10] and 40% in the test with MDA-MB-468 [15].
In the case of `COCCOCOc1ccc(C(=O)/C=C/c2ccc(C(=O)O)cc2)cc1C12CC3CC(CC(C3)C1)C2`, the result in [5], in test [6], in test [7], in test [12], in [13] and in test [14] was inactive. In addition, the result (in test [2]; in the test with Jurkat [11]) was Active. The Activity in test [3] is 30%; in test [4], 30%; with MDA-MB-468 [10], “tde”. Also, the IC50 with Jurkat [8] came to 1.2 µM; in the test with PC-3, 1.48 µM; in the test on T47D, 3.27 µM; with MDA-MB-468 [9] it was 2.11 µM; in [16], 7 µM. Moreover, the inhibition in [1] worked out at 65%.

What is called IC50 is the concentration at which inhibition is half-maximal. A word on the inhibition: it is the percentage by which the read-out fell short of the control.
